This note sets out measurements from ChEMBL document CHEMBL1156291, “Design of potent and selective GSK3beta inhibitors with acceptable safety profile and pharmacokinetics” (Bioorg Med Chem Lett, 2010).

Broadly, the solubility is the dissolved amount per volume that the medium holds. For orientation: logD means the decadic logarithm of the distribution of all forms, ionised or not, between an organic phase and buffer at a given pH. Read a high logD as a more lipophilic compound. As a reminder, the IC50 is the concentration needed to halve the response being measured. Usually inhibition stands for the relative decrease from the control value, in per cent. The low end stands for a weak effect, the high end for a strong effect.

The nature of series [1]: Solubility of the compound. Format: physicochemical. In outline: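 Solubility measured by nephelometry.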
A short description of series [2]: Lipophilicity, log D at pH 7.4. Format: physicochemical. Conditions: buffer.
The target in a further series is Albumin (Homo sapiens, UniProt P02768). Nature of the series: Binding affinity to human serum albumin. Format: ADME. The conditions noted are these: isolated protein.
Sequence of Albumin (P02768 whole entry): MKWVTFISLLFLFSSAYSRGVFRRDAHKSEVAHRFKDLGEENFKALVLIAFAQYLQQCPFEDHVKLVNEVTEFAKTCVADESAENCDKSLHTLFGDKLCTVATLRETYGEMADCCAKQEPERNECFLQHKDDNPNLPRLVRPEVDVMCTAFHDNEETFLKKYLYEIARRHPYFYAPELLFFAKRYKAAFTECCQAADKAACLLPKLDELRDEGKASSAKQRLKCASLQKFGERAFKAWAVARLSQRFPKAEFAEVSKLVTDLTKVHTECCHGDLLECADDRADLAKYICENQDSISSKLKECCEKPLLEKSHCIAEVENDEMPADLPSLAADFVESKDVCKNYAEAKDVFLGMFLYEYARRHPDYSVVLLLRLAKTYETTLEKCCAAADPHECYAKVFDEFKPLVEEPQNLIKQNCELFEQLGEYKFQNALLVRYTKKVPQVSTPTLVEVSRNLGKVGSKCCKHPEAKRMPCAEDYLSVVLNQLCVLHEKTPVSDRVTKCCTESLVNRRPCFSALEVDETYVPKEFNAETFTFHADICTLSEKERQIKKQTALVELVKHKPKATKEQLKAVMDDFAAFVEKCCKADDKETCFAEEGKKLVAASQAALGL
The nature of series [3]: Metabolic stability in human liver S9 fraction assessed as compound remaining after 15 mins. The format is ADME, subcellular. The conditions noted are these: read-out: Activity. The method, boiled down:
(§1)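 Compound exposed for 15 min to hepatic S9 fraction, human or mouse according to the line. Read-out is percent of parent compound remaining.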

A short description of series [4]: Metabolic stability in mouse liver S9 fraction assessed as compound remaining after 15 mins. Conditions: read-out: Activity. The format is ADME, subcellular. The method, boiled down: as §1
The next series concerns the target T1, Cytochrome P450 1A2 (Homo sapiens, UniProt P05177).
T1 sequence (P05177 whole entry): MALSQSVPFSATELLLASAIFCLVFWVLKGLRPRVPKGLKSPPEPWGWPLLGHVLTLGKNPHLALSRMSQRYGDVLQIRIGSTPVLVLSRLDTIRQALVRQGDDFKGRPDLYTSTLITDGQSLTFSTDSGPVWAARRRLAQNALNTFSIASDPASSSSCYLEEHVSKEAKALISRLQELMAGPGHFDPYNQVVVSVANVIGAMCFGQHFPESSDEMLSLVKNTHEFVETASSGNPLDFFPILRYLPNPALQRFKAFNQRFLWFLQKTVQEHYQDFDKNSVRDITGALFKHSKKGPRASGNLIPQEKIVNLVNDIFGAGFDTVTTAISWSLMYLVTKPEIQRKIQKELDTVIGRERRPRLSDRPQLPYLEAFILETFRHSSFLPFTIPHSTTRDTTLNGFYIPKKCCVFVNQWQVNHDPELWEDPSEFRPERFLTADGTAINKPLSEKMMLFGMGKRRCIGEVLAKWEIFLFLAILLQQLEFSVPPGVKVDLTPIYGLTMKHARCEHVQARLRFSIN
In words: Inhibition of human recombinant CYP1A2. Format: ADME. The method, boiled down: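 Human recombinant CYP1A2 with 3-cyano-7-ethoxycoumarin as probe substrate. Fluorescence read at Ex 410 nm / Em 460 nm. IC50 determined.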

In the next series the target is Cytochrome P450 3A4 (Homo sapiens, UniProt P08684). Nature of the series: Inhibition of human recombinant CYP3A4. Format: ADME.
Sequence of Cytochrome P450 3A4 (P08684 whole entry): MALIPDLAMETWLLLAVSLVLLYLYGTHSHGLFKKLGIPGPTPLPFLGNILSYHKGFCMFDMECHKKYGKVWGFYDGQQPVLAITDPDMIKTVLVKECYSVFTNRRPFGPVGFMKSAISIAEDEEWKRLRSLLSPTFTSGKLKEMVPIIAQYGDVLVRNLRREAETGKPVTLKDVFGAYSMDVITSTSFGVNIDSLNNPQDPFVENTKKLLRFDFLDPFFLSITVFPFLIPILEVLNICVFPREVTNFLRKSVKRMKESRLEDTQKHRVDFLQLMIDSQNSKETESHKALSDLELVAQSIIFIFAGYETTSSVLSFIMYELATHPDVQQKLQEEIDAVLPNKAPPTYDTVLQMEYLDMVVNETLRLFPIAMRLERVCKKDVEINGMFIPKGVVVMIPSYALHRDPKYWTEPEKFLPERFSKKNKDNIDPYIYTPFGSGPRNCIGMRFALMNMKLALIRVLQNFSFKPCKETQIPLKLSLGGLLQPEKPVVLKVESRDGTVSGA
The target of the next series is Cytochrome P450 2D6 (Homo sapiens, UniProt P10635). Nature of the series: Inhibition of human recombinant CYP2D6. The format is ADME.
Sequence of Cytochrome P450 2D6 (P10635 whole entry): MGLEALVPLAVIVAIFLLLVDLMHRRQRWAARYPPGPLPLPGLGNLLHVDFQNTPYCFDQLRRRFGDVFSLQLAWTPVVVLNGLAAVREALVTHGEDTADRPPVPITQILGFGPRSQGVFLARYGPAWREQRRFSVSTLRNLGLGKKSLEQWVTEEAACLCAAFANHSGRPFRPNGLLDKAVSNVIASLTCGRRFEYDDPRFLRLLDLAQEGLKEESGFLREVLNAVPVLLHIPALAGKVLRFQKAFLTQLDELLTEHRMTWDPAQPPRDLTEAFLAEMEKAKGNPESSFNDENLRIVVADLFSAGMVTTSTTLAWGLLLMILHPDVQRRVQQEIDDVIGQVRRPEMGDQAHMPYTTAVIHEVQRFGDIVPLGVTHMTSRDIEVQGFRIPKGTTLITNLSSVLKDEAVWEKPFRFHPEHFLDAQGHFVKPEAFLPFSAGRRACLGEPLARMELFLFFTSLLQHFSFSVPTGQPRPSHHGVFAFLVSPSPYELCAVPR
For the next series, the target named is Cytochrome P450 2C9 (Homo sapiens, UniProt P11712). Nature of the series: Inhibition of human recombinant CYP2C9. The format is ADME.
Sequence of Cytochrome P450 2C9 (P11712 whole entry): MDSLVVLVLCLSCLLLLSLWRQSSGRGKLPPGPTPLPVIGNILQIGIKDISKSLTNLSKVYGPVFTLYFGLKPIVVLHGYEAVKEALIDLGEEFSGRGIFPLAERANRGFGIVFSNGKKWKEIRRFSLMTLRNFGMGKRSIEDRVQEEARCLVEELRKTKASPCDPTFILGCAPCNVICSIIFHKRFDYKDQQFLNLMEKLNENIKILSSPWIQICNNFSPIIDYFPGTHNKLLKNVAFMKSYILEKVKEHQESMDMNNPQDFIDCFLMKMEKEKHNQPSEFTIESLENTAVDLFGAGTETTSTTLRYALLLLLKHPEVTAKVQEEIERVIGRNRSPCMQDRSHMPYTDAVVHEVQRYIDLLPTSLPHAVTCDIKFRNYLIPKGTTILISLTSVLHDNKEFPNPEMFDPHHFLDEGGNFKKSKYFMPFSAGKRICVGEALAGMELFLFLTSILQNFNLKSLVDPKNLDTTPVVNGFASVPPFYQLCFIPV
The next series addresses Cytochrome P450 2C19 (Homo sapiens, UniProt P33261). Nature of the series: Inhibition of human recombinant CYP2C19. The format is ADME.
Another series addresses hERG (KCNH2) (Homo sapiens, UniProt Q12809). Nature of the series: Inhibition of human ERG at 10 uM.
The target in series [5] is Cytochrome P450 1A2 (Homo sapiens) (UniProt P05177). Nature of the series: Inhibition of human recombinant CYP1A2 by kinetic assay.
A further series deals with Caco-2. In words: Permeability across human Caco-2 cells assessed as compound transport per hr. Format: ADME, cell-based.
The target in series [6] is Cyclin-dependent kinase 2 (Homo sapiens) (UniProt P24941). In words: Inhibition of CDK2 at 10 uM.
The target in series [7] is Cyclin-dependent kinase 4 (Homo sapiens) (UniProt P11802). Nature of the series: Inhibition of CDK4 at 10 uM.
Sequence of Cyclin-dependent kinase 4 (Homo sapiens) (P11802 whole entry): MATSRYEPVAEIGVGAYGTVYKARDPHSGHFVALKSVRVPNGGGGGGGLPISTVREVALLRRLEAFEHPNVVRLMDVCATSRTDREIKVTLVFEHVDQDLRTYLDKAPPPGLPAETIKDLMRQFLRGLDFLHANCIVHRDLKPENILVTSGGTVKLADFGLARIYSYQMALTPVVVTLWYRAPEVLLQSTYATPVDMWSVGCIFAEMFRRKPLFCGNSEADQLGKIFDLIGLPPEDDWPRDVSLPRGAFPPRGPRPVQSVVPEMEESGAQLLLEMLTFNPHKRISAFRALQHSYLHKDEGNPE
The target of series [8] is Cyclin-dependent kinase 5 (Homo sapiens) (UniProt Q00535). In words: Inhibition of CDK5 at 10 uM.
In series [9] the target is Cyclin-dependent kinase 9 (Homo sapiens) (UniProt P50750). Nature of the series: Inhibition of CDK9 at 10 uM.
Sequence of Cyclin-dependent kinase 9 (Homo sapiens) (P50750 whole entry): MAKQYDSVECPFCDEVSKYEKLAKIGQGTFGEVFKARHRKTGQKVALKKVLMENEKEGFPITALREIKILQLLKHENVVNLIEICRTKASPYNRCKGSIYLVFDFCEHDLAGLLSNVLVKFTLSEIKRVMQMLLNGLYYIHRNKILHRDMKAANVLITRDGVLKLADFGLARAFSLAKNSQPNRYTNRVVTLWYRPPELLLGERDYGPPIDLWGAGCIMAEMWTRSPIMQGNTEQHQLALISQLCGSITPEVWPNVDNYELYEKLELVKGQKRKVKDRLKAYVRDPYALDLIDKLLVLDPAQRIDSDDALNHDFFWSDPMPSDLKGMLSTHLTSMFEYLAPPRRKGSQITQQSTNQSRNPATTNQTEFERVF
Series [10] concerns the target Voltage-gated inwardly rectifying potassium channel KCNH2 (Homo sapiens, UniProt Q12809). In words: Inhibition of human ERG.
Series [11] concerns the target Glycogen synthase kinase-3 beta (Rattus norvegicus) (UniProt P18266). In words: Inhibition of GSK3-beta assessed as tau phosphorylation.

Converted amounts (≈) assume the structure as drawn. Some results are limits rather than exact numbers.

Sequence of Cytochrome P450 2C19 (P33261 whole entry): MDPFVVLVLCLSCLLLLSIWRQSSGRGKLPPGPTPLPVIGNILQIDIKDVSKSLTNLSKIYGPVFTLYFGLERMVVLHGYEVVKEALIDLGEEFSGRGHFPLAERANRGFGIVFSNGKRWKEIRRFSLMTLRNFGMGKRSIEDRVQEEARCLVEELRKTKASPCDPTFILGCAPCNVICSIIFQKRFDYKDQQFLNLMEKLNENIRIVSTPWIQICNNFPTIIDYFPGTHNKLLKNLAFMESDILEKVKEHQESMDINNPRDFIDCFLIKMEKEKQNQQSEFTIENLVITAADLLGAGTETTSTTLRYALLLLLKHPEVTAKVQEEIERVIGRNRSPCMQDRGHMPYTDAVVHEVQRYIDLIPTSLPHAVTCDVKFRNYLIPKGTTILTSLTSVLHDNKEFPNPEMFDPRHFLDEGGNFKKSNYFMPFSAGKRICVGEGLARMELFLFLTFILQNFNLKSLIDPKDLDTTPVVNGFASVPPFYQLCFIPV
Sequence of hERG (KCNH2) (Q12809 whole entry): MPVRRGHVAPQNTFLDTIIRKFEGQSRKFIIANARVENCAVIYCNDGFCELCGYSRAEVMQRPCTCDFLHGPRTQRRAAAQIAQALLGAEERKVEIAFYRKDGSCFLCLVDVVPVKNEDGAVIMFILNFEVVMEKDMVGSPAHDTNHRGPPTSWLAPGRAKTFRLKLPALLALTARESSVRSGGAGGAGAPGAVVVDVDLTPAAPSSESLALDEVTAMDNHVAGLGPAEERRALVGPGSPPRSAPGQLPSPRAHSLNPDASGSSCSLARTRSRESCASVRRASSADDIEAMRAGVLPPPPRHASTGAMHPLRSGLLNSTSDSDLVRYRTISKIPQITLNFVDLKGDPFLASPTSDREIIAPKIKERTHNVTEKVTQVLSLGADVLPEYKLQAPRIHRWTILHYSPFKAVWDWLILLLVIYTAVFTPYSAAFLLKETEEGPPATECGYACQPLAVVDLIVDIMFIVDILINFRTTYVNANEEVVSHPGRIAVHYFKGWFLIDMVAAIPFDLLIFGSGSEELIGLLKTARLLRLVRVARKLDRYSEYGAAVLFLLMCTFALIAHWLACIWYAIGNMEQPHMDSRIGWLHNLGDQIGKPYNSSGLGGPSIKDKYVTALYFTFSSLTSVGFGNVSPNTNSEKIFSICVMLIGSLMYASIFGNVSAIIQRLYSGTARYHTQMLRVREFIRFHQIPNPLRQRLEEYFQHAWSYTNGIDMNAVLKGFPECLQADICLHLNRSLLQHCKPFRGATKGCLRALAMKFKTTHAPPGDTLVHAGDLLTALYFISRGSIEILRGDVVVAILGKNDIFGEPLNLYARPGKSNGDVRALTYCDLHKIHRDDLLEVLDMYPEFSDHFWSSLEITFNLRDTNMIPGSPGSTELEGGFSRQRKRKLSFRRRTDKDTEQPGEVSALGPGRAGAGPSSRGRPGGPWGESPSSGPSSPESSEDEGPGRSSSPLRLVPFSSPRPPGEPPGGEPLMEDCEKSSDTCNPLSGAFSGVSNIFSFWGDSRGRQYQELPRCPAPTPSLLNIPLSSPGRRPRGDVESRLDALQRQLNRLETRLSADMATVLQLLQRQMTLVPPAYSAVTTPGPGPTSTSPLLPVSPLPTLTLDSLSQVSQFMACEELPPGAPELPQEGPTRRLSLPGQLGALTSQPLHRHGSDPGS
Sequence of Glycogen synthase kinase-3 beta (Rattus norvegicus) (P18266 whole entry, looked up): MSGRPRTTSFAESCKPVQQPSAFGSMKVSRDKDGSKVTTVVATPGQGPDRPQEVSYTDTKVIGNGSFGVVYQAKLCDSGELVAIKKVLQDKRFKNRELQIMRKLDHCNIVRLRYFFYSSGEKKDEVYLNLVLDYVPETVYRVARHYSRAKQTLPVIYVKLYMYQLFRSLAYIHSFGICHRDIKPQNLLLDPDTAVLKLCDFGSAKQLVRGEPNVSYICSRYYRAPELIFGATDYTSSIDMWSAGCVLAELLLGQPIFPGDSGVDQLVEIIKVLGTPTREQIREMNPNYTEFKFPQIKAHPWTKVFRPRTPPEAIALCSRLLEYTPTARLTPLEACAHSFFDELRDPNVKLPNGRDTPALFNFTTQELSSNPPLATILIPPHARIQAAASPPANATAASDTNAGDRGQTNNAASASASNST

`CCCC(=O)Nc1n[nH]c2cc(-c3ccc(O)cc3)c(Br)cc12` yielded a solubility in series [1] of less than 20 µg/mL. In addition, the logD in series [2] turned out to be 4.4. At Albumin, the Activity is on record as 99.3%. The remaining at 0.25 h in series [3] worked out at 91%; in series [4], 10%. Also, the IC50 on Cytochrome P450 1A2 is greater than 10000 nM; at Cytochrome P450 3A4, greater than 10000 nM; at Cytochrome P450 2D6, greater than 10000 nM; on Cytochrome P450 2C9, greater than 10000 nM; at Cytochrome P450 2C19, greater than 10000 nM; in [5], 70 nM. Further, the inhibition at 10 µM against hERG (KCNH2) came to 7%.

Consider `O=C(Nc1n[nH]c2cc(Cl)c(-c3ccccc3)cc12)N1CCCC1`, for which the solubility in series [1] was less than 20 µg/mL. For the same compound, the remaining at 0.25 h in series [4] stood at 79%.

`CCCC(=O)Nc1n[nH]c2cc(-c3cc(F)cc(F)c3)ccc12`: the concentration for half-maximal inhibition (IC50) worked out at 13800 nM at Cytochrome P450 1A2 and 2700 nM in [5].

Consider `CCCC(=O)Nc1n[nH]c2cc(-c3ccsc3)ccc12`, for which the IC50 on Cytochrome P450 1A2 stood at 1900 nM.

In series [1], `O=C(NCCCn1ccnc1)Nc1n[nH]c2cc(Cl)c(-c3ccccc3)cc12` displayed a solubility of less than 20 µg/mL. Also, the remaining at 0.25 h in series [4] worked out at 85%.

`O=C(CN1CCOCC1)Nc1n[nH]c2cc(Cl)c(-c3ccccc3)cc12` came in with a solubility in series [1] of 28 µg/mL (≈ 75.5 µM). The compound also registered a pH-dependent lipophilicity (logD) in series [2] of 3.49.

For `CCCC(=O)Nc1n[nH]c2cc(-c3cccnc3)ccc12`, the IC50 on Cytochrome P450 1A2 turned out to be 1200 nM; in [5] it was 5900 nM.

In series [1], `CCCC(=O)Nc1n[nH]c2cc(Cl)c(-c3ccccc3)cc12` gave a solubility of less than 20 µg/mL. Also, the logD in [2] was 3.7. Further, the Activity at Albumin is on record as 99.4%. The remaining at 0.25 h in [3] stood at 91%; in [4], 40%. Also, the permeability with Caco-2 worked out at 3.9%. In addition, the half-maximal inhibitory concentration (IC50) was less than 400 nM on Cytochrome P450 1A2; greater than 10000 nM on Cytochrome P450 3A4; greater than 10000 nM at Cytochrome P450 2D6; greater than 10000 nM on Cytochrome P450 2C9; greater than 10000 nM at Cytochrome P450 2C19; 80 nM in series [5]. The compound further returned an inhibition at 10 µM on hERG (KCNH2) of 24%.

As to `CCCC(=O)Nc1n[nH]c2cc(Cl)c(-c3ccc(OCc4ccccc4)cc3)cc12`, the IC50 at Cytochrome P450 1A2 is greater than 10000 nM.

In the case of `CCCC(=O)Nc1n[nH]c2cc(Cl)c(-c3ccc(F)cc3)cc12`, the IC50 was 830 nM on Cytochrome P450 1A2 and 130 nM in series [5].

Regarding `O=C(O)CCC(=O)Nc1n[nH]c2cc(Cl)ccc12`, the solubility in [1] (read-out: solubility) turned out to be 716 µg/mL (≈ 2670 µM). This compound showed a log distribution coefficient (logD) in [2] of less than 1. The Activity at Albumin is listed as less than 90%. Further, the IC50 at Cytochrome P450 1A2 is greater than 50000 nM.

Turning to `CCCC(=O)Nc1n[nH]c2cc(Cl)c(-c3ccc([N+](=O)[O-])cc3)cc12`, at Cytochrome P450 1A2, the IC50 came out at 4460 nM.

In series [1], `O=C(Nc1ccccc1)Nc1n[nH]c2cc(Cl)c(-c3ccccc3)cc12` came in with a solubility of less than 20 µg/mL. The remaining at 0.25 h in series [4] came to 92%. Besides, the inhibition in series [6] is less than 50%; in series [7], less than 50%; in series [8], less than 50%; in series [9], 81%. Moreover, the IC50 in [10] is greater than 10000 nM; in [11], 270 nM.

With `CN1CCN(CCCNC(=O)Nc2n[nH]c3cc(Cl)c(-c4ccccc4)cc23)CC1`, in [1], the solubility is greater than 208 µg/mL. The remaining at 0.25 h in [4] is 100%.

In series [1], `CCCC(=O)Nc1n[nH]c2cc(-c3ccc(O)cc3)ccc12` showed a solubility of 67 µg/mL (≈ 227 µM). At Albumin, this compound gave an Activity of 97.3%. For the same compound, the remaining at 0.25 h in series [3] is 58%; in [4] it was 4%. Besides, in the series with Caco-2, the permeability turned out to be 15.25%. Moreover, the figures for the IC50 (at Cytochrome P450 1A2; in [5]) were greater than 50000 nM and 22000 nM, respectively.

For `CC(C(=O)Nc1n[nH]c2cc(Cl)c(-c3ccccc3)cc12)N1CCCCC1` (centres undefined), in series [1], the solubility is less than 20 µg/mL. For the same compound, the logD in series [2] came out at 3.53.

Take `CCC(=O)Nc1n[nH]c2cc(Cl)ccc12`: the solubility in series [1] (read-out: solubility) stood at 168 µg/mL (≈ 751 µM). In [2], this compound yielded a logD of 2.2. Moreover, the Activity at Albumin is 92.8%.

Regarding `CCCC(=O)Nc1n[nH]c2cc(Cl)c(Br)cc12`, the solubility in series [1] is less than 20 µg/mL. In series [2], this compound registered a logD of 4.4. Moreover, the figures for the remaining at 0.25 h in [3] and in [4] were 97% and 87%, respectively. Also, the permeability in the series on Caco-2 came to 17.25%. Moreover, the IC50 at Cytochrome P450 1A2 was 550 nM.

Consider `CCCC(=O)Nc1n[nH]c2cc(Cl)c(-c3ccc(N)cc3)cc12`, for which the IC50 on Cytochrome P450 1A2 stood at 980 nM.

The compound `CCCC(=O)Nc1n[nH]c2cc(Cl)c(-c3ccc(O)cc3)cc12` displayed a solubility in [1] of less than 20 µg/mL. Moreover, the log distribution coefficient (logD) in [2] is 3.9. Moreover, the remaining at 0.25 h in series [4] came out at 19%. The permeability in the series with Caco-2 worked out at 8.02%. Moreover, the IC50 in [5] is 80 nM.

Regarding `CCCC(=O)Nc1n[nH]c2c(F)c(F)ccc12`, in series [1], the concentration in solution (solubility) was 54 µg/mL (≈ 226 µM). For the same compound, in series [2], the logD is 3. The remaining at 0.25 h in series [3] was found to be 98%; in series [4], 93%. Moreover, in the series on Caco-2, the permeability is 16.33%.

As to `CCCC(=O)Nc1n[nH]c2cc(Cl)c(-c3ccc(C)cc3)cc12`, at Cytochrome P450 1A2, the IC50 is 1750 nM.

On to `CCCC(=O)Nc1n[nH]c2cc(-c3ccccc3)ccc12`, for which the results for the IC50 (at Cytochrome P450 1A2; in series [5]) were greater than 10000 nM and 390 nM, respectively.

For the compound `O=C(CN1CCOCC1)Nc1n[nH]c2cc(Cl)ccc12`, in series [1], the solubility was less than 20 µg/mL. In [2], this compound displayed a logD of 3.1.

`CCCC(=O)Nc1n[nH]c2cc(Cl)c(-c3ccoc3)cc12`: in series [1], the solubility was less than 20 µg/mL. The compound also returned a log distribution coefficient (logD) in series [2] of 4.1. The values for the remaining at 0.25 h in [3] and in series [4] were 45% and 4%, respectively. The permeability in the series on Caco-2 is 12.3%. Moreover, the figures for the IC50 (at Cytochrome P450 1A2; in series [5]) were less than 400 nM and 30 nM, respectively.

Take `CCCC(=O)Nc1n[nH]c2c(F)c(F)c(-c3ccccc3)cc12`: the solubility in series [1] was 4 µg/mL (≈ 12.7 µM). The compound further came in with a logD in [2] of 2.4. For the same compound, the figures for the remaining at 0.25 h in [3] and in [4] were 86% and 56%, respectively.
